The structures appear in SMILES notation.

The target of data set [1] is T1, Interstitial collagenase (Homo sapiens, UniProt P03956).
T1 sequence (P03956 whole entry): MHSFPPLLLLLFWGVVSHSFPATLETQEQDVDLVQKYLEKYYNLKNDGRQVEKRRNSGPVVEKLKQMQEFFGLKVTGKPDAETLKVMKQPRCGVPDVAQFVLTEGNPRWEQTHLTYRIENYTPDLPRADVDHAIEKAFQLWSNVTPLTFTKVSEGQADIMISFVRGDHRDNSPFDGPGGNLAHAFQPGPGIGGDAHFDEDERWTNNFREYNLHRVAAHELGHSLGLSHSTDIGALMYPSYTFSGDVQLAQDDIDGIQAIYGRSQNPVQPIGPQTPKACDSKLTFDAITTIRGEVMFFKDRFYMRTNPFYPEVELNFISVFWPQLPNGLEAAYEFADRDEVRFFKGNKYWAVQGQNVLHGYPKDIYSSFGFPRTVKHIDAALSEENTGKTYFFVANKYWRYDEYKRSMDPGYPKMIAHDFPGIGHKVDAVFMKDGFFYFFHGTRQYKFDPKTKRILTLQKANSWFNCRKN
The data set can be described thus: Inhibition of human recombinant MMP1 using MCA-Pro-Leu-Gly-Leu-Dpa-Ala-Arg-NH2.AcOH as substrate preincubated for 10 mins measured by fluorescence analysis. An outline of the steps: (§1)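 Catalytic domains of recombinant human MMPs were assayed with fluorogenic OmniMMP substrate in 50 mM Tris-HCl pH 7.5, 150 mM NaCl, 5 mM CaCl₂, 0.05% Brij-35. Enzyme was 1–10 nM and substrate 4–10 μM, optimized per assay. Enzyme was preincubated 10 min with varying inhibitor concentrations, and IC50 was calculated from runs done at least in duplicate.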

Data set [2] is described as follows: Metabolic stability in human microsomes assessed as unmetabolized compound after 60 mins. The format is ADME, Microsome. The note with it: read-out: Stability.
The subject of data set [3] is Plasma. The data set can be described thus: Drug uptake in Sprague-Dawley rat plasma at 0.5 mg/kg, ia measured after 8 weeks. Conditions: in vivo, other, 1344 h, BLD = below limit of detection. Format: ADME, organism-based. Set-up: dose 0.5 mg/kg.
A short description of data set [4]: Drug uptake in Sprague-Dawley rat synovial lavage at 0.5 mg/joint measured after 21 days. The format is ADME. The note with it: read-out: Drug uptake.
Data set [5] addresses 72 kDa type IV collagenase (Homo sapiens, UniProt P08253). The data set can be described thus: Inhibition of human recombinant MMP2 using MCA-Pro-Leu-Gly-Leu-Dpa-Ala-Arg-NH2.AcOH as substrate preincubated for 10 mins measured by fluorescence analysis. The gist of the method:
as §1

Data set [6] is described as follows: Drug uptake in Sprague-Dawley rat cartilage at 0.5 mg/joint measured after 21 days. Conditions: read-out: Drug uptake. The format is ADME, tissue-based, Cartilage tissue.
For data set [7], the system named is Plasma. The data set can be described thus: Drug uptake in Sprague-Dawley rat plasma at 0.5 mg/joint measured after 8 weeks. Format: ADME, cell-free. Conditions: other, 1344 h, BLD = below limit of detection.
The target in data set [8] is Matrix metalloproteinase-14 (Homo sapiens, UniProt P50281). The data set can be described thus: Inhibition of human recombinant MMP14 using MCA-Pro-Leu-Gly-Leu-Dpa-Ala-Arg-NH2.AcOH as substrate preincubated for 10 mins measured by fluorescence analysis. An outline of the steps:
as §1

The test system of data set [9] is Rattus norvegicus. The data set can be described thus: Toxicity in Sprague-Dawley rat assessed as adverse effects at 0.5 mg/kg, ia measured after 3 weeks. The format is organism-based. Set-up: dose 0.5 mg/kg. Conditions: in vivo, other, 504 h.
The species named for data set [10] is Rattus norvegicus. The data set can be described thus: Toxicity in Sprague-Dawley rat assessed as impaired use of limbs at 0.5 mg/joint measured on day 56. The note with it: in vivo, other. The format is organism-based.
For data set [11], the system named is Plasma. The data set can be described thus: Drug uptake in Sprague-Dawley rat plasma at 1 mg/kg, iv measured after 8 weeks. Format: ADME, organism-based. Set-up: dose 1 mg/kg, route intravenous. The note with it: in vivo, 1344 h, BLD = below limit of detection.
For data set [12], the species on record is Rattus norvegicus. The data set can be described thus: Chondroprotective activity in Sprague-Dawley rat cartilage assessed as inhibition of MMP13-mediated C1,C2 release at 0.5 mg/joint, ia measured on day 21 by ELISA. Format: functional. The gist of the method: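 Male Sprague-Dawley rats (175−200 g, three per group) received one IA injection of 50 μL PBS holding 10 mg/mL suspension (sonicated, vortexed) into right knee. They were killed at 1, 7, 14 or 21 days, and tibial cartilage was collected. Cartilage was then challenged with 10 μg/mL APMA-activated human MMP-13 for 24 h at 37 °C in Tris pH 7.5. The reaction was stopped with 10 mM EDTA, and released C1,2C was measured by ELISA. Vehicle cartilage incubated with or without MMP-13 defined 100% and 0%.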

The target in data set [13] is Matrix metalloproteinase-9 (Homo sapiens, UniProt P14780). The data set can be described thus: Inhibition of human recombinant MMP9 using MCA-Pro-Leu-Gly-Leu-Dpa-Ala-Arg-NH2.AcOH as substrate preincubated for 10 mins measured by fluorescence analysis. An outline of the steps:
as §1

Data set [14] deals with Plasma. The data set can be described thus: Drug uptake in Sprague-Dawley rat plasma at 100 mg/kg, ip measured after 8 weeks. The format is ADME, organism-based. Set-up: dose 100 mg/kg, route intraperitoneal. The note with it: in vivo, 1344 h, BLD = below limit of detection.
The target in data set [15] is T2, A disintegrin and metalloproteinase with thrombospondin motifs 4 (Homo sapiens, UniProt O75173).
T2 sequence (O75173 whole entry): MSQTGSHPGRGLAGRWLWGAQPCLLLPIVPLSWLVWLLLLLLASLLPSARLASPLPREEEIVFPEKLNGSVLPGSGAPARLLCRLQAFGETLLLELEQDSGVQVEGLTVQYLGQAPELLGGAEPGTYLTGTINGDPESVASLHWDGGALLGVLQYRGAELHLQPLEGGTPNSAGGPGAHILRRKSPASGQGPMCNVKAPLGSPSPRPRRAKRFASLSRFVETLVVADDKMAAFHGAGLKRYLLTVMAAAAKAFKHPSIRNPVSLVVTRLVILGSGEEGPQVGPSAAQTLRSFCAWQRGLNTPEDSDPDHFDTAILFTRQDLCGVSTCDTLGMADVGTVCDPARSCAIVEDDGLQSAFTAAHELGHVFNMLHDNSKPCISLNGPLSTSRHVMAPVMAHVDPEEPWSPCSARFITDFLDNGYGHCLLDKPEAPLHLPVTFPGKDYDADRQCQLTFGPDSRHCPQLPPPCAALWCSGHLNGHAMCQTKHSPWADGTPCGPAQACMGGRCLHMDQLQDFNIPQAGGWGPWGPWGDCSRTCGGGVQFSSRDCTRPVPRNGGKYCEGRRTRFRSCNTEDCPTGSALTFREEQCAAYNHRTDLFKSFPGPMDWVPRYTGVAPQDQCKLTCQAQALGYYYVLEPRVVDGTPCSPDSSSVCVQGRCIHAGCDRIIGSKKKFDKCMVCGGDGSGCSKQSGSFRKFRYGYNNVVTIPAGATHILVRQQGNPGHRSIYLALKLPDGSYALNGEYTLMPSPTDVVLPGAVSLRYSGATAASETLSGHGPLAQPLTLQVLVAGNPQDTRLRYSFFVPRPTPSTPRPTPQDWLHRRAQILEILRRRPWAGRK
The data set can be described thus: Inhibition of human recombinant aggrecanase 1 using aggrecan-IGD as substrate measured after 15 mins by ELISA. An outline of the steps:
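Aggrecanase-1 was run in 50 mM Tris-HCl pH 7.5, 150 mM NaCl, 5 mM CaCl₂, 0.05% Brij-35, with 100 nM recombinant human aggrecan interglobular domain as substrate, for 15 min at 37 °C. The reaction was stopped with EDTA, and ARGSVIL neoepitopes were quantified by ELISA.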
(In general: In an ELISA, binding on a coated surface is turned into a signal by an enzyme label.)

In data set [16] the target is Collagenase 3 (Homo sapiens, UniProt P45452). The data set can be described thus: Inhibition of human recombinant MMP13 using MCA-Pro-Cha-Gly-Nva-His-Ala-Dpa-NH2 as substrate preincubated for 10 mins measured by fluorescence analysis. The gist of the method: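 Catalytic domain of recombinant human MMP-13 was assayed with fluorogenic substrate in 50 mM Tris-HCl pH 7.5, 150 mM NaCl, 5 mM CaCl₂, 0.05% Brij-35. Enzyme was 1–10 nM and substrate 4–10 μM. It was preincubated 10 min with varying inhibitor concentrations, and IC50 came from at least duplicate runs.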

Data set [17] addresses Macrophage metalloelastase (Homo sapiens, UniProt P39900). The data set can be described thus: Inhibition of human recombinant MMP12 using MCA-Pro-Leu-Gly-Leu-Dpa-Ala-Arg-NH2.AcOH as substrate preincubated for 10 mins measured by fluorescence analysis. The gist of the method: as §1

Sequence of 72 kDa type IV collagenase (P08253 whole entry): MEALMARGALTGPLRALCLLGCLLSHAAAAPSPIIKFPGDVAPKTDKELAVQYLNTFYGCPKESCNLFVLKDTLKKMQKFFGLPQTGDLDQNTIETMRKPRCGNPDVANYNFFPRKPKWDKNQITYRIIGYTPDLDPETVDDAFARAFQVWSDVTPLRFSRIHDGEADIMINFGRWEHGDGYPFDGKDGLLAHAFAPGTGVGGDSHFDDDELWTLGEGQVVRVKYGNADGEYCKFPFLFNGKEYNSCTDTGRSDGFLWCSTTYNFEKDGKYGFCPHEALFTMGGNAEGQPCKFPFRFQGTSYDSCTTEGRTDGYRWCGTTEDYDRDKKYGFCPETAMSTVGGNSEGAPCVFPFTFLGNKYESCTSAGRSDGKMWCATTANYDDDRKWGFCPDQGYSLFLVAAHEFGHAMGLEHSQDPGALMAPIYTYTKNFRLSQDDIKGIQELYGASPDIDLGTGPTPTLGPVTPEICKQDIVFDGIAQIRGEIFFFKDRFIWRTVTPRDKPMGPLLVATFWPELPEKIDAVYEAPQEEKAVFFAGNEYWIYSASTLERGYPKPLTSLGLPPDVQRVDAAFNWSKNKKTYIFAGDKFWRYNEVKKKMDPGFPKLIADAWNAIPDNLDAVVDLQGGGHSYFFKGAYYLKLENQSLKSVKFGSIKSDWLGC
Sequence of Matrix metalloproteinase-9 (P14780 whole entry): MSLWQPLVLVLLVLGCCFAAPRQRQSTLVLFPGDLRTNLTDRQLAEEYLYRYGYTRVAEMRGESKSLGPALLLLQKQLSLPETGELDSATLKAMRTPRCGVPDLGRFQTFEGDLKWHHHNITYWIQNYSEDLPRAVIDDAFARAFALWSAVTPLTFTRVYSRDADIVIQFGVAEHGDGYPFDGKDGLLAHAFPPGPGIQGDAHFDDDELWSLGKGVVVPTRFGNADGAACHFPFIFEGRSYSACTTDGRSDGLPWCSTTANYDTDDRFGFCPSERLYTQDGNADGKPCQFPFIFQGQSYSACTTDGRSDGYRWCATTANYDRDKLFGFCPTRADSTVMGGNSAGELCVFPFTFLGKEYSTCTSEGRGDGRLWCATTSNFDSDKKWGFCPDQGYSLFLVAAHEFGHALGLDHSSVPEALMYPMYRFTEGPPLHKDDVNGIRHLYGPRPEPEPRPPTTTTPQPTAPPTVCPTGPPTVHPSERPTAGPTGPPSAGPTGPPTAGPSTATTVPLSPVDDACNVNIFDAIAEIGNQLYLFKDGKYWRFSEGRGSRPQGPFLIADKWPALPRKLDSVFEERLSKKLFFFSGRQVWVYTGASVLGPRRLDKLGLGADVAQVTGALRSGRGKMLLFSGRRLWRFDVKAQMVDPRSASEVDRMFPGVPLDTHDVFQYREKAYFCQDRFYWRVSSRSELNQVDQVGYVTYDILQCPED
Sequence of Macrophage metalloelastase (P39900 whole entry): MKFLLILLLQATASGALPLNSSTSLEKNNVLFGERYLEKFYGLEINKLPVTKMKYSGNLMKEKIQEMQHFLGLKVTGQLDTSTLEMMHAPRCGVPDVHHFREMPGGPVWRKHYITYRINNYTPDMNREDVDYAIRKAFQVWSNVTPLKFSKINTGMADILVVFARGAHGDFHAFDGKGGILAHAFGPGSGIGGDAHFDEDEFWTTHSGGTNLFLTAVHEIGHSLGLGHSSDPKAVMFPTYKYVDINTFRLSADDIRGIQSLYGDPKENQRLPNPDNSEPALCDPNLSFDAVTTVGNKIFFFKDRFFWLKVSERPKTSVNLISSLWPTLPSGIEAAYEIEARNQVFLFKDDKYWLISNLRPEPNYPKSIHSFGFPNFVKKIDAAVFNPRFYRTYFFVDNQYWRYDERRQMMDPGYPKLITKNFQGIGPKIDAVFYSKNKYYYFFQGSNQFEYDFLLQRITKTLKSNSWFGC

Consider `Cc1c(C(=O)O)ccc2c1CC[C@@H]2NC(=O)c1cc(C(=O)NCc2ccc3c(c2)NC(=O)CO3)nc2ccnn12`, for which the IC50 in [1] is > 20000 nM; in [5], > 20000 nM; in data set [8], > 20000 nM; in data set [13], > 20000 nM; in data set [15], 2400 nM; in [16], 0.03 nM. In addition, the IC50 in data set [17] stood at 655 nM. Besides, the remaining at 1 h in [2] was found to be 96%. Further, the Cp entry in data set [3], in data set [7], in [11] and in [14] was “BLD” throughout. For the same molecule, the concentration at 504 h in data set [4] worked out at 300 nM; in data set [6], 4090 nM. The Activity entry in data set [9] and in [10] was “Non-toxic” throughout. In data set [12], the “inhibition (INH)” value was 100%.

In general, IC50 refers to the concentration that gives 50% inhibition.

These data come from ChEMBL document CHEMBL2046313, “Discovery and evaluation of a non-Zn chelating, selective matrix metalloproteinase 13 (MMP-13) inhibitor for potential intra-articular treatment of osteoarthritis” (J Med Chem, 2012).
